Compound activity (PubChem)
ABHD5-PLIN5 inh: ABHD5-PLIN5 protein interaction inhibition | Q00G26+Q8WTS1 | inhibition, % at 4 µM | actives 0.78% (n = 360,000) | Split G. princeps luciferase complementation, luminescence, 4 h;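 active means inhibition above the mean inhibition across every tested compound plus 3 SD, cut at about 22% in these data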
TLR9-MyD88 block: blocks human TLR9 binding to MyD88. Q9NR96+Q99836. CHO BLA complementation TLR9-MyD88, CCF4 FRET ratio. inhibition, % at 4.98 µM. actives 0.21% (n = 340,000). AID 504734;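 active means inhibition above the mean over all tested compounds plus 3 SD, cut at about 21% in these data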
NOD2 RIPK2 PPI: blocks binding of human NOD2 to RIPK2 | O43353 | CHO BLA complementation NOD2-RIPK2, CCF4 ratio | actives 0.38% (n = 360,000) | AID 624267 | inhibition, % at 4.98 µM; in the data active means inhibition above about 21%
Beta2AR agonist: human beta-2 adrenergic receptor agonism by FAP; actives 0.43% (n = 340,000); response, % (no concentration beside the values); P07550; Am2.2-beta2AR cells, FAP receptor internalization, flow cytometry;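 active means response above a set limit, near 3 SD of response in nonfluorescent compounds, cut at about 42% in these data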
TLR4-MyD88 BLA: blocks binding of human TLR4 to MyD88. O00206+Q99836. HeLa CL3-4 TLR4/MyD88 BLA complementation, FRET ratio. inhibition, % at 8.4 µM. actives 0.18% (n = 200,000); in the data active means inhibition above about 25%
Dynein cargo inh: blocks dynein driven cargo transport along microtubules; z-score, hits read low; actives 0.47% (n = 220,000); 3617.4 mouse cells, GR-EGFP nuclear translocation imaging; test concentration mostly 20 µM; stimulated with dexamethasone, 1 µM; hits give low values;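 active means plate z-score of nuclear minus cytoplasmic receptor signal below a set negative limit, without overly bright fluorescence or cell loss, cut at about -3.5 in these data, passing the limit was not always enough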;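 further: z-score of nuclear minus cytoplasmic ring GR-EGFP intensity difference per well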
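Schedule: 48 h induction, then 1 h compound, then 30 min agonist, 37 °C. Buffer or medium: tetracycline-free induction medium containing charcoal-stripped FBS. Reagent: 1.0 µM final dexamethasone stimulus. Evaluation: nuclear versus cytoplasmic GR-EGFP signal, averaged per well. Signal: high-content fluorescence imaging after fixation.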
NOD2 RIPK2 conf: NOD2-RIPK2 interaction inhibition confirmed; shares compounds with NOD2 RIPK2 PPI; CHO cells, NOD2-RIPK2 BLA complementation, CCF4 FRET; inhibition, % at 4.98 µM; AID 624370; actives 70% (n = 1,200);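 active means mean inhibition across replicates above a set limit taken from the earlier primary screen, cut at about 21% in these data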
NOD2 BLA counter: hits BLA reporter in NOD2-RIPK2 inhibitor counterscreen; shares compounds with NOD2 RIPK2 PPI; CHO BLA reporter, CCF4 FRET ratio; inhibition, % at 4.98 µM; actives 57% (n = 1,200);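 active means mean inhibition above the low-control mean inhibition plus three low-control SD, cut at about 11% in these data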
Each line names hits and unclear results; the compound was inactive in the other large screens (follow-up assays come after a bar, where shown). An excerpt weighted towards active compounds, which were near 1.6% of everything screened.

CC(C)(C)c1ccc(/C=C2\Oc3cc(O)ccc3C2=O)cc1	NOD2 RIPK2 PPI 24 (no result: TLR4-MyD88 BLA, Dynein cargo inh) | NOD2 RIPK2 conf 27 | NOD2 BLA counter 45
Cc1cccc2cc3c(N)c(C(=O)Nc4ccc(N5CCOCC5)cc4)sc3nc12	none
Cc1ccc(C)c(Cn2c3ccccc3c3cnn(CC(=O)NCCCN4CCCCC4)c(=O)c32)c1	NOD2 RIPK2 PPI 21 (no result: TLR4-MyD88 BLA, Dynein cargo inh) | NOD2 RIPK2 conf inactive | NOD2 BLA counter inactive
O=C(COc1ccc(S(=O)(=O)N2CCOCC2)cc1Cl)NCC1CCCO1 (configuration not stated)	NOD2 RIPK2 PPI 46 (no result: TLR4-MyD88 BLA, Dynein cargo inh) | NOD2 RIPK2 conf inactive | NOD2 BLA counter inactive
O=C1c2cccc3c([N+](=O)[O-])ccc(c23)C(=O)N1O	NOD2 RIPK2 PPI 21 (no result: TLR4-MyD88 BLA, Dynein cargo inh) | NOD2 RIPK2 conf inactive | NOD2 BLA counter 12
Cc1cc(OCC(=O)Nc2cccc(S(=O)(=O)NC3=NCCCCC3)c2)ccc1Cl	NOD2 RIPK2 PPI 40 | NOD2 RIPK2 conf inactive | NOD2 BLA counter inactive
CCN(CC)c1ccc2c(C)c(-c3ccc(N)cc3)c(=O)oc2c1	NOD2 RIPK2 PPI 27 | NOD2 RIPK2 conf 24 | NOD2 BLA counter 33
CN1CCN(c2ncnc3c2ncn3[C@H]2CN(Cc3ccc4c(c3)OCO4)C[C@@H](CO)O2)CC1	none (no result: TLR9-MyD88 block, Beta2AR agonist, TLR4-MyD88 BLA, Dynein cargo inh)
CCN(CC)C(=O)C1=C(C)N(Cc2ccccc2)C(=O)C(CC(=O)NCCN2CCOCC2)C1 (configuration not stated)	none (no result: Beta2AR agonist, TLR4-MyD88 BLA, Dynein cargo inh)
CC(=O)c1ccc(NC(=O)Cn2cnc(S(=O)(=O)N3CCC(C)CC3)c2)cc1	none (no result: TLR4-MyD88 BLA, Dynein cargo inh)
COc1cccc(-c2onc3ccc(C(C)=O)cc23)c1	none (no result: TLR4-MyD88 BLA, Dynein cargo inh)
Cc1ccccc1NC(=O)Nc1nc(C2CCC(=O)N2)cs1 (configuration not stated)	none (no result: TLR9-MyD88 block, Beta2AR agonist, TLR4-MyD88 BLA, Dynein cargo inh)
Cc1ccc2nc(N3CCN(C=O)CC3)nc(-c3ccccc3)c2c1	NOD2 RIPK2 PPI 26 | NOD2 RIPK2 conf 29 | NOD2 BLA counter 38
CCOC(=O)C[n+]1ccc2c([nH]c3ccccc32)c1C	NOD2 RIPK2 PPI 38 (no result: TLR4-MyD88 BLA, Dynein cargo inh) | NOD2 RIPK2 conf inactive | NOD2 BLA counter inactive
O=C(N/N=C/c1cc(Cl)cc(Cl)c1O)c1ccncc1	NOD2 RIPK2 PPI 32 (no result: TLR4-MyD88 BLA) | NOD2 RIPK2 conf 26 | NOD2 BLA counter 26
COc1ccc(/C=C/C(=O)c2cc(F)ccc2OC(=O)c2ccccc2)cc1OC	NOD2 RIPK2 PPI 26 | NOD2 RIPK2 conf inactive | NOD2 BLA counter inactive
O=C(c1cnc(Cc2c[nH]c3ccccc23)c(I)c1)N1CCN(Cc2ccccc2)CC1	none (no result: TLR9-MyD88 block, Beta2AR agonist, TLR4-MyD88 BLA, Dynein cargo inh)
OCCN1CCN(c2ncnc3c2ncn3[C@H]2CN(Cc3cccnc3)C[C@@H](CO)O2)CC1	none (no result: TLR9-MyD88 block, Beta2AR agonist, TLR4-MyD88 BLA, Dynein cargo inh)
COc1ccc(S(=O)(=O)N(C)C[C@@H]2OCc3cn(nn3)CCCC(=O)N([C@@H](C)CO)C[C@H]2C)cc1	none (no result: Beta2AR agonist, TLR4-MyD88 BLA, Dynein cargo inh)
COC/C=C/C1=CC2=CC(=O)C(C)(OC(=O)c3ccco3)C(=O)C2=CO1 (configuration not stated)	none (no result: ABHD5-PLIN5 inh, TLR9-MyD88 block, NOD2 RIPK2 PPI, Beta2AR agonist, TLR4-MyD88 BLA)
COc1ccc(NC(=O)CSc2nc3cccnc3n2C)cc1	NOD2 RIPK2 PPI 32 | NOD2 RIPK2 conf inactive | NOD2 BLA counter inactive
O=C1/C(=C/c2ccc(Br)cc2)Oc2cc(O)ccc21	NOD2 RIPK2 PPI 25 (no result: TLR4-MyD88 BLA, Dynein cargo inh) | NOD2 RIPK2 conf 37 | NOD2 BLA counter 42
CCCCNC(=S)Nc1ccc(-c2nc3ccc(C)cc3s2)cc1	NOD2 RIPK2 PPI 23 | NOD2 RIPK2 conf inactive | NOD2 BLA counter inactive
Cc1cccc2sc(NC(=O)CN(C)S(=O)(=O)c3cccs3)nc12	none
Cc1ccc(C(=O)Nc2nc(-c3ccccn3)cs2)cc1S(=O)(=O)N1CCOCC1	none (no result: TLR4-MyD88 BLA, Dynein cargo inh)
Cn1c(N)c(C(=O)COC(=O)/C=C/c2ccccc2)c(=O)n(C)c1=O	none (no result: TLR4-MyD88 BLA, Dynein cargo inh)
COC(=O)[C@H]1C[C@@]2(O)CN(S(=O)(=O)c3ccc(C)cc3)C[C@@]2(OC(=O)Nc2c(C)noc2C)C[C@H]1C(=O)OC	none (no result: Beta2AR agonist, TLR4-MyD88 BLA, Dynein cargo inh)
CCOc1ccc(S(=O)(=O)Nc2ccc(C(=O)NCC(c3ccco3)N(C)C)cc2)cc1 (configuration not stated)	NOD2 RIPK2 PPI 25 (no result: TLR4-MyD88 BLA, Dynein cargo inh) | NOD2 RIPK2 conf inactive | NOD2 BLA counter inactive
CN(C)c1ccc(C=Cc2nccc3ccccc23)cc1	NOD2 RIPK2 PPI 75 (no result: TLR9-MyD88 block, Beta2AR agonist, TLR4-MyD88 BLA, Dynein cargo inh) | NOD2 RIPK2 conf 37 | NOD2 BLA counter 46
